Consider 32 molecules from ChEMBL document CHEMBL1124367, “Design, synthesis, and testing of potential antisickling agents. 7. Ethacrynic acid analogues” (J Med Chem, 1989).

A short description of data set [1]: Solubility ratio for sickle cell haemoglobin in presence and absence of compound. In kind it is ADME. The essentials: (§1)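 HbS purified from red cells by DEAE-Sephacel chromatography and held in 150 mM phosphate, pH 7.4. Compound was added as its sodium salt in 0.15 M phosphate, pH 7.4, and incubated with HbS overnight at 4°C. Samples were sealed in EPR tubes and spun at 150000 g for 2.5 h at 35°C.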

A short description of data set [2]: Solubility ratio of the sickle cell haemoglobin with compound to sickle cell haemoglobin with out compound at 7 mM. Particulars: 7000 µM. The format is ADME. The essentials: as §1
A short description of data set [3]: Solubility ratio of the sickle cell haemoglobin with compound to sickle cell haemoglobin with out compound at 3 mM. The format is ADME. The settings on record: 3000 µM. The method, boiled down: as §1
For data set [4], the system named is Canis familiaris. As to the kind of experiment: Diuretic activity of compound measured in dog urine after intravenous injection of 5 mg/kg. In kind it is functional, Canis lupus familiaris.
A short description of data set [5]: (§2) Solubility ratio of the sickle cell haemoglobin with compound to sickle cell haemoglobin with out compound at 9 mM. The format is ADME. The settings on record: 9000 µM. The method, boiled down:
as §1

A short description of data set [6]: as §2. The format is ADME. Particulars: 9000 µM. The method, boiled down: (§3)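 HbS purified from red cells by DEAE-Sephacel chromatography and held in 150 mM phosphate, pH 7.4. Compound was added as its sodium salt in 0.15 M phosphate, pH 7.4, and incubated with HbS overnight at 4°C. Sodium dithionite was then added (final 58.88 mM, final HbS about 24 g%). Samples were sealed in EPR tubes and spun at 150000 g for 2.5 h at 35°C.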
The source holds these as a separate data set.

A short description of data set [7]: Solubility ratio of the sickle cell haemoglobin with compound to sickle cell haemoglobin with out compound at 10 mM. In kind it is ADME. Particulars: 10000 µM. The essentials:
as §3

Data set [8] in a line: Solubility ratio of the sickle cell haemoglobin with compound to sickle cell haemoglobin without compound at 5 mM. The format is ADME. The settings on record: 5000 µM. The essentials:
as §3

Data set [9] deals with Canis familiaris. As to the kind of experiment: Diuretic activity of compound measured in dog urine after intravenous administration of 5 mg/kg.
The nature of data set [10]: Solubility ratio of the sickell cell haemoglobin with compound to sickle cell haemoglobin with out compound at 7 mM. In kind it is ADME. The settings on record: 7000 µM. The method, boiled down:
as §3

The nature of data set [11]: Solubility ratio of the sickell cell haemoglobin with compound to sickle cell haemoglobin with out compound at 9 mM. Particulars: 9000 µM. In kind it is ADME. The essentials: as §3
A short description of data set [12]: Solubility ratio of the sickell cell haemoglobin with compound to sickle cell haemoglobin with out compound at 5 mM. The format is ADME. Particulars: 5000 µM. The method, boiled down: as §3
Data set [13] is described as follows: Solubility ratio of the sickle cell haemoglobin with compound to sickell cell haemoglobin with out compound at 10 mM. The format is ADME. The settings on record: 10000 µM. The essentials:
as §3

Data set [14] can be described thus: Solubility ratio of the sickle cell haemoglobin with compound to sickell cell haemoglobin with out compound at 5 mM. The format is ADME. Particulars: 5000 µM. The method, boiled down: as §3
Data set [15] is described as follows: Solubility ratio of the sickel cell haemoglobin with compound to sickle cell haemoglobin with out compound at 3 mM. The format is ADME. Particulars: 3000 µM. The method, boiled down:
as §3

As for `C/C(=C/c1ccc(OCC(=O)O)cc1)[N+](=O)[O-]`, the Solubility ratio is 1.076 in data set [1], 1.075 in data set [2], 1.038 in data set [3] and 1.099 in data set [5]. This molecule gave a Diuretic activity with Canis familiaris [4] of 1.

As for `C=C(CC)C(=O)c1c(Cl)cc(Cl)cc1OCC(=O)O`, the Solubility ratio in data set [1] is 1.08; in data set [2], 1.103; in [3], 1.048; in data set [5], 1.129.

In the case of `CC/C(=C/c1ccc(C(=O)O)cc1Cl)[N+](=O)[O-]`, the Solubility ratio in data set [1] was 1.1; in data set [2] it was 1.106; in data set [3], 1.052; in [6] it was 1.15.

As for `CCC(C)C(=O)c1ccc(OCC(=O)O)c(Cl)c1Cl` (stereo unspecified), the Solubility ratio in data set [7] was 1.088; in data set [8] it was 1.061. For the same molecule, the Diuretic activity in the data set with Canis familiaris [4] is 2.

Regarding `CC1(C2CCCC2)Cc2cc(OCCCC(=O)O)c(Cl)c(Cl)c2C1=O` (stereo unspecified), the Solubility ratio in data set [1] is reported as 0.961; in data set [7], 1.006.

Regarding `C=C(CC)C(=O)c1ccc(OCC(=O)O)c(Cl)c1Cl` [ETHACRYNIC ACID], the Solubility ratio was 1.125 in [1], 1.151 in [2], 1.07 in [3] and 1.184 in data set [5]. This molecule came in with a Diuretic activity in the data set with Canis familiaris [4] of 6.

As for `C=C(CC)C(=O)c1ccc(OCCCCC(=O)O)c(Cl)c1Cl`, the Solubility ratio in data set [1] is reported as 1.129; in [2] it was 1.2; in [3], 1.081; in [5], 1.308.

Turning to `C=C(CC)C(=O)c1ccc(OCC(=O)NCC(=O)O)c(Cl)c1Cl`, the Solubility ratio is on record as 1.145 in [1], 1.222 in data set [2], 1.109 in data set [3] and 1.327 in [5]. This molecule registered a Diuretic activity in the data set on Canis familiaris [4] of 3.

With `C=C(CC)C(=O)c1ccc(OCCCC(=O)O)c(Cl)c1Cl`, the Solubility ratio in data set [1] is given as 1.122; in data set [2] it was 1.168; in data set [3], 1.084; in data set [5] it was 1.196.

Regarding `C=C(CC)C(=O)c1ccc(OC2(C(=O)O)CCC2)c(Cl)c1Cl`, the Solubility ratio in data set [1] is recorded as 1.127; in [2], 1.147; in [3], 1.08; in data set [5], 1.202.

For `CC1(C2CCCC2)Cc2cc(OCC(=O)O)c(Cl)c(Cl)c2C1=O` (stereo unspecified), the Solubility ratio in data set [1] is 1.01; in data set [7] it was 1.015. In the data set on Canis familiaris [9], this molecule registered a Diuretic activity of 2.

For the molecule `C=C(CC)C(=O)c1ccc(OCCC(=O)O)c(Cl)c1Cl`, the Solubility ratio in data set [10] stood at 1.188; in data set [3], 1.112; in data set [11] it was 1.302; in data set [12], 1.145.

Turning to `CCC(CN(C)C)C(=O)c1ccc(OCC(=O)O)c(Cl)c1Cl.Cl` (stereo unspecified), the Solubility ratio in data set [1] amounted to 1.018; in data set [7], 1.168. For the same molecule, in the data set with Canis familiaris [4], the Diuretic activity came to 4.

Take `CC1(c2ccccc2)Cc2cc(OCC(=O)O)c(Cl)c(Cl)c2C1=O` (stereo unspecified) [INDACRINONE]: the Solubility ratio is listed as 0.989 in [1] and 1 in data set [7]. The molecule also displayed a Diuretic activity in the data set with Canis familiaris [9] of 3.

As to `C=C(CC)C(=O)c1ccc(OCCN(CC)CC)c(Cl)c1Cl`, the Solubility ratio in data set [1] was 1.077; in [2], 1.089; in [3], 1.073; in data set [5], 1.113.

Consider `O=C(c1cccs1)c1cc2c(c(Cl)c1Cl)OC(C(=O)O)C2` (stereo unspecified), for which the results for the Solubility ratio in data set [1] and in data set [7] were 1.076 and 1.08, respectively. The molecule further displayed a Diuretic activity in the data set with Canis familiaris [9] of 0.

For the molecule `C=CC(=O)c1ccc(OCC(=O)O)c(Cl)c1Cl`, the Solubility ratio in [1] is recorded as 1.06; in data set [2], 1.067; in data set [3], 1.033; in data set [5] it was 1.095.

On to `CCC(SC)C(=O)c1ccc(OCC(=O)O)c(Cl)c1Cl` (stereo unspecified), for which the Solubility ratio in data set [1] is 1.016; in data set [7], 1.073.

The molecule `CC(=O)C(=Cc1ccc(OCC(=O)O)c(Cl)c1Cl)C(C)=O` came in with a Diuretic activity in the data set with Canis familiaris [4] of 6.

Take `CC/C(=C/c1ccc(OCC(=O)O)c(OC)c1)[N+](=O)[O-]`: the Solubility ratio in [1] amounted to 1.128; in [2], 1.159; in data set [3] it was 1.085; in data set [5] it was 1.207.

For `C/C=C(\CC)C(=O)c1ccc(OCC(=O)O)c(Cl)c1Cl`, the Solubility ratio was 1.033 in [1], 1.062 in data set [2], 1.017 in [3] and 1.078 in data set [5]. Further, in the data set on Canis familiaris [4], the Diuretic activity came out at 5.

On to `C=C(CC)C(=O)c1ccc(OCCCC(=O)NCC(=O)O)c(Cl)c1Cl`, for which the Solubility ratio in data set [1] was 1.224; in data set [2] it was 1.287; in [3], 1.107; in data set [5] it was 1.309.

For the molecule `C=C(CCC)C(=O)c1ccc(OC2(C(=O)O)CCC2)c(Cl)c1Cl`, the Solubility ratio in [1] came to 1.085; in data set [2], 1.099; in data set [3], 1.057; in [5] it was 1.143.

For the molecule `CCC1=Cc2cc(OCC(=O)O)c(Cl)c(Cl)c2C1=O`, the Solubility ratio in data set [1] came to 1.09; in data set [2] it was 1.103; in data set [3], 1.074; in data set [5] it was 1.12. Besides, in the data set with Canis familiaris [4], the Diuretic activity is recorded as 5.

As to `CCC1=C(c2ccc(OCC(=O)O)c(Cl)c2Cl)OC(CC)(C(=O)c2ccc(OCC(=O)O)c(Cl)c2Cl)CC1` (stereo unspecified), the Solubility ratio in [13] came to 0.996; in data set [14], 0.993. Besides, the Diuretic activity with Canis familiaris [4] is recorded as 0.

Turning to `C=C(CC)C(=O)c1ccc(OC(C)(C)C(=O)O)c(Cl)c1Cl`, the Solubility ratio in data set [1] was 1.094; in [2], 1.183; in data set [3] it was 1.05; in data set [5], 1.237. For the same molecule, the Diuretic activity with Canis familiaris [4] came out at 0.

For `C=C(CCC)C(=O)c1ccc(OCCCC(=O)O)c(Cl)c1Cl`, the Solubility ratio was 1.115 in [1], 1.155 in [2], 1.082 in data set [3] and 1.149 in data set [5].

Consider `CCC(C(=O)c1ccc(OCC(=O)O)c(Cl)c1Cl)S(C)(=O)=O` (stereo unspecified), for which the Solubility ratio in [13] amounted to 1.052; in data set [14], 1.029.

For `CCC1=C(c2ccc(OCCCC(=O)O)c(Cl)c2Cl)OC(CC)(C(=O)c2ccc(OCCCC(=O)O)c(Cl)c2Cl)CC1` (stereo unspecified), the Solubility ratio in [1] is listed as 1.059; in data set [5] it was 1.039.

Turning to `CC/C(=C/c1ccc(OCC(=O)O)c(Cl)c1Cl)[N+](=O)[O-]`, the Solubility ratio in [1] was 1.086; in data set [2], 1.096; in data set [3], 1.051; in [5] it was 1.131.

Take `C=C(CC)C(=O)c1ccc(OCCCCCC(=O)O)c(Cl)c1Cl`: the Solubility ratio in [1] worked out at 1.086; in [15], 1.063; in [2], 1.125; in [5], 1.164.

For the molecule `CC(C)C(Br)C(=O)c1ccc(OCC(=O)O)c(Cl)c1Cl` (stereo unspecified), the Solubility ratio in [1] was determined as 0.966; in data set [7], 0.983. The Diuretic activity in the data set on Canis familiaris [4] was found to be 3.
